Experimental data from article PMC6447837 (Cancer Science, 2019).

Tests used:
Bxpc‐3 cells [1] = assay: Annexin V/PI apoptosis assay; format: cell-based, human; conditions: 24 hours
Method in brief: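 Cells were treated with a range of concentrations for 24 hours, washed with PBS, then stained with annexin V‑FITC and propidium iodide for 15 minutes in the dark. […] Early (annexin V) and late (PI) apoptotic cells are reported as percentages, mean of n = 3 with SD.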

MV4‐11 = conditions: MV4‐11, Leukemia; mean ± SD; ref Zhang et al (2016) 35; cited from earlier work
Bxpc‐3 cells [2] = assay: Colony formation assay; format: cell-based, human; conditions: 18 days
Method in brief: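 Cells were seeded at 5000-8000 per well and treated with test compound the next day, from DMSO stocks diluted in medium. Medium with vehicle or compound was replaced every 4 days. Cells were then methanol-fixed and crystal violet-stained. Colonies of more than 50 cells were counted under an inverted microscope and expressed as a percentage of colony numbers. Mean of n = 3, with SD.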

RAMOS = conditions: Lymphoma, ref Zhang et al (2016) 35; cited from earlier work
SW1990 = assay: MTT antiviability assay; format: cell-based; conditions: Homo sapiens, SW1990, 72 h
cleaved caspase‐3 = assay: Immunohistochemistry of xenograft tumor tissues; format: in vivo, NOD‐SCID mice; conditions: xenograft models; LY‐1816 40 mg/kg/d p.o., gemcitabine 80 mg/kg/wk; IHC
Method in brief: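 Aspc‑1 or Bxpc‑3 s.c. tumors in NOD‑SCID mice were dosed p.o. daily from about 200 mm³, with vehicle controls. At study end, tumors were resected. Frozen sections were immunostained and imaged by light microscopy, and cleaved caspase‑3‑positive cells were counted.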

205 other kinases = assay: Radiometric kinase assay, remaining panel; format: biochemical, human; conditions: 205 other kinases of the panel; did not show activity
Aspc‐1 cells [3] = assay: Wound healing assay; format: cell-based, human; conditions: 18 hours
L929 = conditions: L929, Mouse fibroblast (normal cell line); ref Zhang et al (2016) 35; cited from earlier work
STAT3 = assay: Immunohistochemistry of xenograft tumor tissues; format: in vivo, NOD‐SCID mice; conditions: Aspc‐1 and Bxpc‐3 models; LY‐1816 and dasatinib 40 mg/kg/d p.o., gemcitabine 80 mg/kg/wk; IHC
Method in brief: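 Six-week-old female NOD-SCID mice received 5 × 10⁶ to 1 × 10⁷ cells s.c. in the right flank. Treatment began at about 200 mm³. Test compound (40 mg/kg/d) was given once daily by oral gavage in 25% PEG400 plus 5% DMSO in water. Tumors were resected at the end of dosing. Frozen sections were immunostained and imaged by light microscopy.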

FOSL1 = assay: Western blot, FOSL1 expression in intact cells; format: cell-based, human; conditions: 12 hours
plc/prf/5 = conditions: plc/prf/5, Hepatocarcinoma; ref Zhang et al (2016) 35; cited from earlier work
Bxpc‐3 cells [4] = assay: Wound healing assay; format: cell-based, human; conditions: 18 hours
SMMC7721 = conditions: SMMC7721, Hepatocarcinoma; ref Zhang et al (2016) 35; cited from earlier work
Aspc‐1 xenograft = assay: Subcutaneous xenograft model; format: in vivo, NOD‐SCID mice; conditions: Aspc‐1 model
Method in brief: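 Female NOD‑SCID mice bearing s.c. right‑flank tumors (5 × 10⁶–1 × 10⁷ cells injected) were randomized at 100–200 mm³ (6–7 per group). They received test compound in 25% PEG400/5% DMSO/water by oral gavage once daily for 18 days, or vehicle. Tumors were measured by caliper every 3 days, with volume = length × width² × 0.5.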

Aspc‐1 cells [5] = assay: EdU incorporation; format: cell-based, human; conditions: 24 hours
Method in brief: (§1)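 Cells were seeded overnight at 5000-8000 per well in 96-well plates, then exposed to test compound for 24 h. Cells were then incubated with EdU followed by Hoechst, using a commercial kit per manufacturer's instructions. EdU marks proliferating cells and Hoechst marks nuclei. The read-out was the percentage of EdU-positive cells, as mean of n = 3 with SD.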

HL‐60 = conditions: HL‐60, Acute myeloid leukemia; mean ± SD; ref Zhang et al (2016) 35; cited from earlier work
MDA‐MB‐415 = conditions: MDA‐MB‐415, Breast cancer; ref Zhang et al (2016) 35; cited from earlier work
Bxpc‐3 cells [6] = assay: EdU incorporation; format: cell-based, human; conditions: 24 hours
Method in brief: as §1

MCF‐7 = assay: MTT antiviability assay; format: cell-based; conditions: Homo sapiens, MCF7, 72 h
Src = assay: Immunohistochemistry of xenograft tumor tissues; format: in vivo, NOD‐SCID mice; conditions: Aspc‐1 and Bxpc‐3 models; LY‐1816 and dasatinib 40 mg/kg/d p.o., gemcitabine 80 mg/kg/wk; IHC
ERK = assay: Western blot, ERK phosphorylation; format: cell-based, human; conditions: Aspc‐1 and Bxpc‐3 cells, 12 hours
Method in brief: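 Aspc-1 and Bxpc-3 cells were grown overnight in complete medium and treated with test compound for 12 h. Cells were lysed in RIPA buffer and protein was quantified. Lysates were run on SDS-PAGE and transferred to PVDF, then blocked 2 h in TBS-T with 5% non-fat milk. Blots were probed for pAKT Ser473, pERK Thr202/Tyr204, pSTAT3 Tyr705, the matching total proteins and β-actin. Detection was by enhanced chemiluminescence.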

Aspc‐1 = assay: MTT antiviability assay; format: cell-based; conditions: Homo sapiens, ASPC1, 72 h
Bxpc‐3 cells [7] = assay: Transwell invasion assay; format: cell-based, human
Method in brief: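 Inserts were precoated with polymerized collagen type I. Cells were seeded on the insert bottom in serum‑free medium with serial dilutions of test compound or vehicle, with 10% FBS medium in the lower chamber. After one day, cells were stained with calcein‑AM and optical sections taken at 10‑μm intervals. Invasion was scored as cells moving >20 μm into collagen; n = 3, mean with SD.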

PC‐9 = conditions: PC‐9, Lung cancer; mean ± SD; ref Zhang et al (2016) 35; cited from earlier work

Structure (SMILES): Cc1ccc(NC(=O)c2ccc(C)c(C(F)(F)F)c2)cc1C#Cc1nn(C2CCC(O)CC2)c2ncnc(N)c12 (stereo not drawn) [LY‐1816, N‐(3‐((4‐amino‐1‐(4‐hydroxycyclohexyl)‐1H‐pyrazolo[3,4‐d]pyrimidin‐3‐yl)ethynyl)‐4‐methylphenyl)‐4‐methyl‐3‐(trifluoromethyl)benzamide]
- apoptosis (annexin V and PI‐positive populations) (Bxpc‐3 cells [1]): significantly increased the annexin V and PI‐positive populations
- IC50 (MV4‐11): 0.138 ± 0.015 µM
- colony growth (Bxpc‐3 cells [2]): significantly inhibited the colony growth
- IC50 (RAMOS): ~10 µM
- IC50 (SW1990): 0.042 ± 0.053 µM
- cleaved caspase‐3 stain in tumor tissues (cleaved caspase‐3): considerable ability to induce apoptosis
- IC50 (205 other kinases): > 10 µM
- cell migration (Aspc‐1 cells [3]): dose‐dependently reduced cell migration
- IC50 (L929): > 10 µM
- phosphorylation of STAT3 in tumor tissues (STAT3): evidently reduced the phosphorylation of Src and STAT3
- FOSL1 expression (FOSL1; 10 PDAC cell lines): downregulated the FOSL1 expression
- FOSL1 expression (FOSL1; HT29 and HCT116 cells): relatively weak potency
- IC50 (plc/prf/5): ~10 µM
- cell migration (Bxpc‐3 cells [4]): dose‐dependently reduced cell migration
- IC50 (SMMC7721): > 10 µM
- tumor‐inhibition rate (Aspc‐1 xenograft; 40 mg/kg daily, orally, 18 days): > 90%
- antitumor activity (Aspc‐1 xenograft; LY‐1816 20 or 40 mg/kg/d p.o., dasatinib 40 mg/kg/d p.o., gemcitabine 80 mg/kg once a week): dose‐dependent tumor inhibitory activities
- DNA replication (EdU) (Aspc‐1 cells [5]): dose‐dependently suppress the DNA replication
- IC50 (HL‐60): 0.031 ± 0.012 µM
- IC50 (MDA‐MB‐415): ~10 µM
- DNA replication (EdU) (Bxpc‐3 cells [6]): dose‐dependently suppress the DNA replication
- IC50 (MCF‐7): > 10 µM
- phosphorylation of Src in tumor tissues (Src): evidently reduced the phosphorylation of Src and STAT3
- phosphorylation of ERK (ERK): very weak or no impact on the phosphorylation of ERK and AKT
- IC50 (Aspc‐1): 0.054 ± 0.008 µM
- cell invasion (Bxpc‐3 cells [7]): significantly suppressed the invasion
- IC50 (PC‐9): 0.152 ± 0.041 µM
